Measured values: ChEMBL document CHEMBL4425108, “A Selective and Slowly Reversible Inhibitor of l-Type Amino Acid Transporter 1 (LAT1) Potentiates Antiproliferative Drug Efficacy in Cancer Cells” (J Med Chem, 2016)
Calls of active or inactive are those of the source. The calls are words filed in the database; no cut-off is given here.

How the values were obtained:
MCF7 [1] = test: Antiproliferative activity against human MCF7 cells assessed as reduction in cell viability at 100 measured after 24 hrs by resazurin dye-based fluorimetric analysis; assay type: functional
Summary of the method: (§1)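 MCF-7 cells were seeded at 2 × 10^4 cells/well on collagen-coated plates and treated one day later. Agents were given alone or combined (25 or 100 µM with 100 µM partner drug) in growth medium for 3 days. Viability was read daily by resazurin fluorescence (ex 560/em 590 nm) and expressed relative to untreated controls.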

[2] = biological target: T1, Large neutral amino acids transporter small subunit 2 (Homo sapiens) (UniProt Q9UHI5); test: Competitive inhibition of [14C]-L-alanine uptake at LAT2 in human MCF7 cells at 50 to 1000 uM measured during 5 mins by liquid scintillation counting; assay type: cell-based
T1 sequence (whole entry): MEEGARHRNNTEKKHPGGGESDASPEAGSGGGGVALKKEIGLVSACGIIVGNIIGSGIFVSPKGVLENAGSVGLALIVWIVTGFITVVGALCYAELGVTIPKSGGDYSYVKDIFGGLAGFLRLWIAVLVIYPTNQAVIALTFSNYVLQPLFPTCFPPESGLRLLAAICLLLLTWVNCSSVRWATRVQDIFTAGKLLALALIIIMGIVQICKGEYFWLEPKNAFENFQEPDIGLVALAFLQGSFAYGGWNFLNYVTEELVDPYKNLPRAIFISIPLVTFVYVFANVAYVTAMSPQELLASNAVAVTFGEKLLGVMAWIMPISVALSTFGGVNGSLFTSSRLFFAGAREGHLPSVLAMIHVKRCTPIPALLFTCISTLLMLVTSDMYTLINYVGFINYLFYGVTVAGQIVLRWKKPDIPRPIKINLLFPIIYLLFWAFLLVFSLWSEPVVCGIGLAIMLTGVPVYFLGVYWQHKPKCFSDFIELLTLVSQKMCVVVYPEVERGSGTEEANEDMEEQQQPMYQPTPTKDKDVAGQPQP
Summary of the method: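 MCF-7 cells were seeded at 1 × 10^5 cells/well and used one day later. Cells were washed and pre-incubated 10 min at 37 °C in HEPES-buffered HBSS (choline chloride, pH 7.4). Uptake of 10.0 µM [14C]-L-alanine ran 5 min at 37 °C with test agent (1–1000 µM) or DMSO blank. Cells were then given three ice-cold washes, lysed in 0.1 M NaOH and counted by liquid scintillation; n=3.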

[3] = biological target: T2, Large neutral amino acids transporter small subunit 1 (Homo sapiens, UniProt Q01650); test: Competitive inhibition of [14C]-L-leucine uptake at LAT1 in human MCF7 cells at 100 uM preincubated for 10 mins followed by addition of substrate measured during 5 mins by liquid scintillation counting; assay type: cell-based
T2 sequence (Q01650 whole entry): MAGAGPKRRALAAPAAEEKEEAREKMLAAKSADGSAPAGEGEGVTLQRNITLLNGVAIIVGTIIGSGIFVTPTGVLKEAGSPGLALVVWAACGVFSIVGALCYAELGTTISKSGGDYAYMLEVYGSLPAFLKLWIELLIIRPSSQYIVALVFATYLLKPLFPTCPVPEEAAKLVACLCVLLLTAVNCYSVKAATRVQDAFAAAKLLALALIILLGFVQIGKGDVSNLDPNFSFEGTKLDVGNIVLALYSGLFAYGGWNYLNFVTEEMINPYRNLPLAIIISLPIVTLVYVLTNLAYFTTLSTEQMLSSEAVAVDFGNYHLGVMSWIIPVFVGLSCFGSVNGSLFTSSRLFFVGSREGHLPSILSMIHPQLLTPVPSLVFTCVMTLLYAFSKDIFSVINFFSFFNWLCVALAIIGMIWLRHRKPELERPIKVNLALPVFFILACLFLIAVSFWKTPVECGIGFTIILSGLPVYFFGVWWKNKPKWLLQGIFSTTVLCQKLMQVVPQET
Summary of the method: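 MCF-7 cells seeded 1 × 10^5/well, used one day later. Washed and pre-incubated 10 min at 37 °C in choline-chloride HBSS (Na+-free, 25 mM HEPES, pH 7.4), then 5 min at 37 °C with 0.157 µM [14C]-L-leucine plus 1-1000 µM inhibitor (DMSO blank). Ice-cold washes, NaOH lysis, scintillation counting. IC50 by nonlinear regression over 8 concentrations. Mean ± SD, n=3.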

[4] = Cmax in mouse plasma at 23 umol/kg, ip administered as bolus by LC-MS analysis; assay type: ADME, organism-based; set-up: dose 23 umol/kg, route intraperitoneal
Summary of the method: (§2)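 Male adult mice (25 ± 5 g) given a single i.p. bolus at 23 µmol/kg. The dosing solution was 1.36 mM in 10% (v/v) DMSO, 20% (w/v) hydroxypropyl-β-cyclodextrin and 0.9% NaCl. Animals were decapitated at seven time points from 10 to 480 min. Plasma and tissues were acetonitrile-precipitated with repaglinide internal standard and analysed by LC-MS. Parameters were derived from concentration–time data, mean ± SEM (n=3).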

[5] = Tmax in mouse brain at 23 umol/kg, ip administered as bolus by LC-MS analysis; assay type: ADME, organism-based
Summary of the method: (§3)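 Adult male mice (25 ± 5 g) given a single i.p. bolus of 23 µmol/kg, dosing solution 1.36 mM in 10% (v/v) DMSO, 20% (w/v) hydroxypropyl-β-cyclodextrin, 0.9% NaCl in water. Decapitation at time points 10–480 min; plasma, brain, liver, prostate, kidney, heart collected. Acetonitrile precipitation with repaglinide internal standard, LC-MS (ESI positive). tmax and t½β taken from concentration-time data; mean ± SEM, n=3.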

[6] = Metabolic stability in mouse liver microsomes at 37 degreeC in presence of NADPH regenerating system measured after 2 hrs by HPLC analysis; assay type: ADME, Microsome
Summary of the method: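 Incubated at 37 °C for 2 h with mouse liver S9 fraction or with mouse liver microsomes plus NADPH; monitored by UV-HPLC chromatograms.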

[7] = fCmax in mouse kidney at 23 umol/kg, ip administered as bolus by LC-MS analysis; assay type: ADME, organism-based; conditions: in vivo
Summary of the method: (§4)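 Male mice (25 ± 5 g) dosed i.p. as a bolus at 23 µmol/kg in DMSO/hydroxypropyl-β-cyclodextrin/saline vehicle, sampled at time points 10–480 min; plasma and tissue homogenates (1:3 water) analysed by LC-MS. […] Mean ± SEM.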

[8] = Unbound AUC (0 to 480 mins) in mouse heart at 23 umol/kg, ip administered as bolus by LC-MS analysis; assay type: ADME, organism-based; conditions: in vivo; summary of the method: as §4
[9] = Tmax in mouse kidney at 23 umol/kg, ip administered as bolus by LC-MS analysis; assay type: ADME, organism-based; summary of the method: as §3
[10] = Unbound AUC (0 to 480 mins) in mouse brain at 23 umol/kg, ip administered as bolus by LC-MS analysis; assay type: ADME, organism-based; conditions: in vivo; summary of the method: as §4
[11] = biological target: T2, Large neutral amino acids transporter small subunit 1; test: Competitive binding to LAT1 in human MCF7 cells at 100 uM after 30 mins in presence of unselective OATP substrate L-thyroxine by HPLC analysis; assay type: cell-based
Summary of the method: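 MCF-7 cells incubated 30 min at 37 °C in HBSS (pH 7.4) holding 100 µM test compound plus 500 µM competitor. Cells washed three times with ice-cold HBSS and lysed in 0.1 M NaOH. Cell-associated compound measured by HPLC against a lysate-spiked standard curve and normalised to protein. Mean ± SD, n=3.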

[12] = biological target: T2, Large neutral amino acids transporter small subunit 1; test: Inhibition of LAT1 in human MCF7 cells assessed as potentiation of cisplatin-induced antiproliferative activity by measuring reduction in cell viability at 100 uM measured after 72 hrs by resazurin dye-based fluorimetric analysis
Summary of the method: (§5)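 MCF-7 cells seeded 2 × 10^4/well on collagen-coated plates, treated one day later in growth medium with inhibitor (25 or 100 µM) plus bestatin or cisplatin (100 µM) for up to 3 days. Viability read daily by resazurin fluorescence (ex 560/em 590 nm). Viability is treated relative to untreated control. Mean ± SD, n=3.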

[13] = biological target: T2, Large neutral amino acids transporter small subunit 1; test: Inhibition of LAT1 in human MCF7 cells assessed as potentiation of bestatin-induced antiproliferative activity by measuring reduction in cell viability at 100 uM measured after 72 hrs by resazurin dye-based fluorimetric analysis; summary of the method: as §5
[14] = fCmax in mouse plasma at 23 umol/kg, ip administered as bolus by LC-MS analysis; assay type: ADME, organism-based; conditions: in vivo; summary of the method: as §4
[15] = Cmax in mouse liver at 23 umol/kg, ip administered as bolus by LC-MS analysis; assay type: ADME, organism-based; set-up: dose 23 umol/kg, route intraperitoneal; conditions: in vivo; summary of the method: as §2
[16] = Terminal half life in mouse liver at 23 umol/kg, ip administered as bolus by LC-MS analysis; assay type: ADME, organism-based; conditions: read-out: beta t1/2; summary of the method: as §2
MCF7 [17] = test: Antiproliferative activity against human MCF7 cells assessed as reduction in cell viability at 25 uM measured after 24 hrs by resazurin dye-based fluorimetric analysis; assay type: functional; summary of the method: as §1

inhibition [2]: inactive | inhibition [3]: 77.8% | Cmax [4]: 19.5 µM | Tmax [5]: 30 min | Stability [6]: Stable | fCmax [7]: 0.37 nmol/g | fAUC [8]: 4 nmol/g/min | Tmax [9]: 10 min | fAUC [10]: 0.1 nmol/g/min | Activity [11]: Active | fCmax [14]: 0.19 nmol/mL | Cmax [15]: 38.7 nmol/g | half-life [16]: 52.8 min
SMILES: CNC(=O)COc1ccc(-c2c(C#N)c(NC(=O)c3cccc(C[C@H](N)C(=O)O)c3)n3c(nc4ccccc43)c2C#N)cc1
Activity (MCF7 [1]): 22.9% | Activity [12]: 81.9% | Activity [13]: 68.6% | Activity (MCF7 [17]): 13.9%
